Paper PMC4527528 (Chemistry & biology, 2015)
One block for each molecule: values may come before it.

Legend:
[1] = molecular target: T1, ABHD4 (Homo sapiens, UniProt Q8TB40); assay: ABPP-SILAC, in situ treatment of PC3 cells; assay type: cell-based; settings: 4 h, FP-biotin probe
T1 sequence (Q8TB40 1-342): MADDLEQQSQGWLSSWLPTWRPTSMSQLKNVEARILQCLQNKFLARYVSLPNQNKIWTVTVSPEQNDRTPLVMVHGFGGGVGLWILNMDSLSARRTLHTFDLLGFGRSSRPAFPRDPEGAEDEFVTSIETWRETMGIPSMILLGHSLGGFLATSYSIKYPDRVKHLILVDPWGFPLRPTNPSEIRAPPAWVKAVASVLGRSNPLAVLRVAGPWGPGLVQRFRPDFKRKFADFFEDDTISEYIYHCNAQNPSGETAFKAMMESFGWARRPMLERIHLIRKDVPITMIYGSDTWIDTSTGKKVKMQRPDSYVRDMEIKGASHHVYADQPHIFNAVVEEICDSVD
How it was run: (§1)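 Heavy-isotope PC3 cells (RPMI plus serum, grown to confluency) get fresh medium with test compound; light cells get DMSO. Incubated 4 h at 37 °C, 5% CO2, then PBS-washed and sonicated in PBS. Proteomes (2 mg/mL) labelled with FP-biotin (2.5 µM, 1 h) or ABC45 (5 µM, 1 h), then CuAAC to biotin-azide. Heavy and light combined, streptavidin-enriched, trypsin-digested on bead, analysed by LC-MS/MS; SILAC ratios; two independent experiments.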

[2] = molecular target: T2, ABHD3 (Homo sapiens, UniProt Q8WU67); assay: ABPP-SILAC, in situ treatment of PC3 cells; assay type: cell-based; settings: 4 h, FP-biotin probe
T2 sequence (Q8WU67 1-409): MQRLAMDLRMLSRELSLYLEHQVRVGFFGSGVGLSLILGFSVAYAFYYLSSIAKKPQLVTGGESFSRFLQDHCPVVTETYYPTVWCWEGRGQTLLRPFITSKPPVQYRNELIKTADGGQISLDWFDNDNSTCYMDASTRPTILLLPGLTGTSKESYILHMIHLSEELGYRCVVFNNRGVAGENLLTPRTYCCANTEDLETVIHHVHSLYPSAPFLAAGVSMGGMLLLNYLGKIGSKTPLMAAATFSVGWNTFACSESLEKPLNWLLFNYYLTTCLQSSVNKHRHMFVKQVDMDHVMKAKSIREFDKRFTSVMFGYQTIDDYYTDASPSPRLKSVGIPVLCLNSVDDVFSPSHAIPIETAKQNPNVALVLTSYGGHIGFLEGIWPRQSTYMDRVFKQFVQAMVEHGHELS
How it was run: as §1

[3] = molecular target: T3, PPT1 (Homo sapiens, UniProt P50897); assay: In situ competitive ABPP; assay type: cell-based; settings: transfected HEK293T cells
T3 sequence (P50897 28-306): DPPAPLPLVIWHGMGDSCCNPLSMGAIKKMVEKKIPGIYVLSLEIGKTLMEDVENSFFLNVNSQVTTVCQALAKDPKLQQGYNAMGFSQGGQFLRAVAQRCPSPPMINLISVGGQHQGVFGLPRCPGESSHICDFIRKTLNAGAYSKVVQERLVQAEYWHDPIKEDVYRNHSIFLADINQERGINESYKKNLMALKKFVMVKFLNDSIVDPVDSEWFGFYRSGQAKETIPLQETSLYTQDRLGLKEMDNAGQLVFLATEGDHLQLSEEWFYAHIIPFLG
How it was run: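 HEK293T cells transiently transfected with human PPT1 are grown to confluency in DMEM plus serum. Treated in fresh medium with test compound or DMSO, 4 h, 37 °C, 5% CO2. Washed, sonicated in PBS, and lysates labelled with the ABC45 click probe. Rhodamine-azide added by CuAAC; PNGaseF deglycosylation for the blockade test; SDS-PAGE and in-gel fluorescence.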

[4] = molecular target: T1, ABHD4; assay: Gel-based competitive ABPP; assay type: biochemical; settings: combined transfected HEK293T lysate
[5] = molecular target: T3, PPT1; assay: ABPP-SILAC with ABC45 probe, in situ treatment of PC3 cells; assay type: cell-based; settings: 1 µM, 4 h, ABC45 probe (5 µM, 1 h)
How it was run: as §1

[6] = molecular target: T4, PPT1 (Mus musculus, UniProt O88531); assay: In vivo gel-based ABPP of mouse tissues; settings: C57BL6 mice, intraperitoneal, 4 h, central and peripheral tissues
T4 sequence (O88531 28-306): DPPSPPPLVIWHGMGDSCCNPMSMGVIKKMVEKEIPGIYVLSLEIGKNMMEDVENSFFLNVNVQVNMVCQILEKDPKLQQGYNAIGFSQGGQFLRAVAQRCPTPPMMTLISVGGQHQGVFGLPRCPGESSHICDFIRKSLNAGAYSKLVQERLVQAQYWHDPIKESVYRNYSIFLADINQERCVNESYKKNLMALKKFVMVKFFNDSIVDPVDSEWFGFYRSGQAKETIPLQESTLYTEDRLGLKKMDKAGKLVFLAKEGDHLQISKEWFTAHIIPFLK
How it was run: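 C57Bl/6 mice dosed intraperitoneally across 1–40 mg/kg in saline/ethanol/emulphor 18:1:1 (v/v/v), or vehicle. After 4 h, isoflurane anaesthesia, cervical dislocation and tissue harvest. Tissue proteomes (1 mg/mL) labelled with ABC45 (1 µM, 60 min) and rhodamine-azide by CuAAC, PNGaseF-treated after labelling, resolved by SDS-PAGE and scanned for fluorescence.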

[7] = Cytotoxicity; assay type: cell-based; settings: read-out: cell toxicity IC50
[8] = tested on: serine hydrolases; assay: ABPP-SILAC serine hydrolase selectivity profile in PC3 cells; assay type: cell-based, human; settings: PC3 cells in situ, 1 or 0.1 µM, 4 h; ABHD6 and CPVL
How it was run: as §1

[9] = molecular target: T1, ABHD4; assay type: biochemical; settings: in vitro, lysates from ABHD4-transfected HEK293T cells
[10] = molecular target: T5, endogenous PPT1 (Homo sapiens, UniProt P50897); assay: MU-6S-Palm-βD-Glc substrate assay after in situ treatment of PC3 cells; assay type: cell-based; settings: 500 nM, 4 h
T5 sequence (P50897 28-306): T3 sequence (P50897 28-306)
How it was run: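 PC3 cells (RPMI plus serum, confluent) treated in situ with test compound or DMSO for 4 h at 37 °C, 5% CO2, then washed and sonicated in PBS. Lysate PPT1 activity measured with MU-6S-Palm-βD-Glc: thioester hydrolysis, then sweet almond β-glucosidase releases 4-methylumbelliferone, read by fluorescence. Activity compared with DMSO controls; three independent experiments.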

- inhibition of ABHD4 ([1]; 0.5 µM): inhibit both ABHD3 and ABHD4
- inhibition of ABHD3 ([2]; 0.5 µM): inhibit both ABHD3 and ABHD4
Structure (SMILES): O=C(ON1C(=O)C2CN(Cc3ccc(Oc4ccccc4)cc3)CCN2C1=O)N1CCC(c2ccccc2)CC1 (centres unmarked) [ABC47]

- inhibition of ABHD4 ([1]; 1 µM): completely inhibited
- blockade of ABC45 reactivity of recombinant human PPT1 ([3]; 5 µM, 4 h): blocked
- inhibition of ABHD3 ([2]; 1 µM): ~ 80%
- inhibition of PPT1 [5]: more than 90%
Structure (SMILES): COc1ccc(N2CCN(C(=O)ON3C(=O)C4CN(Cc5ccc(Oc6ccccc6)cc5)CCN4C3=O)CC2)cc1 (centres unmarked) [ABC34]
- preference for ABHD4 over ABHD3 [4]: preferentially inhibited ABHD4 over ABHD3

- dose producing near-complete blockade of PPT1 [6]: 1 to 5 mg/kg
- in situ inhibition of hPPT1 ([3]; 200 nM): complete inhibition
- 4-MU-6S-Palm-βD-Glc hydrolysis activity compared to DMSO-treated control cells [10]: substantial reductions
- reduction in endogenous PPT1 activity [10]: 90%
Structure (SMILES): COc1ccc(N2CCN(C(=O)ON3C(=O)C4CN(CC5CCN(Cc6ccccc6)CC5)CCN4C3=O)CC2)cc1 (centres unmarked) [ABC44]
- IC50 [7]: > 50 µM
- cross-reactive serine hydrolase activities [8]: two of the >40 quantified SH activities
- effect on NAPE hydrolysis activity of ABHD4 [9]: neither ABC44 (17) nor the LYPLA1/2 inhibitor JJH254 (7) altered
